Assay results published in ChEMBL document CHEMBL3244186, “Synthesis and evaluation of the thiosemicarbazone, dithiocarbazonate, and 2'-pyrazinylhydrazone of pyrazinecarboxaldehyde as agents for the treatment of iron overload” (J Med Chem, 1979).

Experiments:
[1] = Iron chelating activity assessed as removal of [59]-Fe from [59]-Fe-labeled transferrin at 1 mM measured per hr by spectrometric analysis; type: physicochemical; details: 1000 µM
Procedure, shortened: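 About 10^6 cpm of 59Fe-labeled transferrin in 1.0 mL of 0.1 M Hepes (pH 7.00), inside a dialysis sack, dialyzed at room temperature against 25.0 mL of 1.00 mM ligand in the same buffer. Dialysate aliquots of 1.00 mL taken at intervals were gamma-counted (800-1400 keV window). Initial release rates were derived from these counts.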

[2] = system: Mus musculus; assay: Iron chelating activity in iron-overloaded BDF1 mouse assessed as iron level in lung at 40 mg/kg, ip treated from day 8 to 13 after erythrocyte suspension injection on day 1, 3 and 5 by atomic absorption spectroscopic analysis; type: functional; details: route intraperitoneal
Procedure, shortened: (§1)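 Iron-loaded male BDF1 mice (10 per group) given ip drug in EtOH/Tween 80/saline vehicle daily on days 8-13. On day 15, under Et2O, mice were exsanguinated. Organs were washed, frozen, thawed, weighed and homogenized in 0.014 M NaCl made with iron-free water; supernatant iron was measured by AAS, as μg/mouse. Mean ± SD; t test versus iron-loaded vehicle control.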

[3] = system: Mus musculus; assay: Iron chelating activity in iron-overloaded BDF1 mouse assessed as iron level in lung at 80 mg/kg, ip treated from day 8 to 13 after erythrocyte suspension injection on day 1, 3 and 5 by atomic absorption spectroscopic analysis; type: functional; details: route intraperitoneal; procedure, shortened: as §1
[4] = system: Mus musculus; assay: Iron chelating activity in iron-overloaded BDF1 mouse assessed as daily urinary iron level at 40 mg/kg, ip treated from day 8 to 13 after erythrocyte suspension injection on day 1, 3 and 5 by atomic absorption spectroscopic analysis; type: functional, Urine; details: route intraperitoneal
[5] = Binding affinity to FeSO4 assessed as stability constant at pH 7.4 after 1 hr; type: physicochemical; details: pH 7.4, 1 h
Procedure, shortened: (§2)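 Continuous-variation (Job) method: iron and ligand solutions diluted after 1 h to 10.00 mL with 50 mM barbital buffer (pH 7.4), all containing 0.100 M KNO3. Visible absorbance at λmax was read at several times to confirm equilibrium. Absorbance was plotted against metal/(metal + ligand) to give the stoichiometry and minimum stability constant.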

[6] = Iron chelating activity assessed as removal of iron from ferritin after 20 hrs by atomic absorption spectrophotometric analysis; type: physicochemical
Procedure, shortened: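 Ferritin holding 1.34 mg total Fe was dialyzed at room temperature against 25.0 mL of 1.00 mM ligand solution. Iron in the dialysate was measured by atomic absorption spectroscopy at 20 h.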

[7] = system: Mus musculus; assay: Iron chelating activity in iron-overloaded BDF1 mouse assessed as transferrin saturation at 40 mg/kg, ip treated from day 8 to 13 after erythrocyte suspension injection on day 1, 3 and 5 relative to control; type: functional; details: route intraperitoneal
Procedure, shortened: (§3)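 Iron-loaded male BDF1 mice (10 per group) received ip drug daily on days 8-13, with non-loaded and iron-loaded vehicle-treated control groups. On day 15, blood collected by cardiac puncture under Et2O was pooled per group. Percent transferrin saturation was measured with a standard hematologic kit.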

[8] = system: Mus musculus; assay: Iron chelating activity in iron-overloaded BDF1 mouse assessed as transferrin saturation at 80 mg/kg, ip treated from day 8 to 13 after erythrocyte suspension injection on day 1, 3 and 5 relative to control; type: functional; details: route intraperitoneal; procedure, shortened: as §3
[9] = system: Mus musculus; assay: Iron chelating activity in iron-overloaded BDF1 mouse assessed as daily urinary iron level at 80 mg/kg, ip treated from day 8 to 13 after erythrocyte suspension injection on day 1, 3 and 5 by atomic absorption spectroscopic analysis; type: functional, Urine; details: route intraperitoneal
[10] = system: Mus musculus; assay: Iron chelating activity in iron-overloaded BDF1 mouse assessed as iron level in liver at 40 mg/kg, ip treated from day 8 to 13 after erythrocyte suspension injection on day 1, 3 and 5 by atomic absorption spectroscopic analysis; type: functional; details: route intraperitoneal; procedure, shortened: as §1
[11] = system: Mus musculus; assay: Iron chelating activity in iron-overloaded BDF1 mouse assessed as iron level in liver at 80 mg/kg, ip treated from day 8 to 13 after erythrocyte suspension injection on day 1, 3 and 5 by atomic absorption spectroscopic analysis; type: functional; details: route intraperitoneal; procedure, shortened: as §1
[12] = system: Mus musculus; assay: Iron chelating activity in iron-overloaded BDF1 mouse assessed as iron level in spleen at 40 mg/kg, ip treated from day 8 to 13 after erythrocyte suspension injection on day 1, 3 and 5 by atomic absorption spectroscopic analysis; type: functional; details: route intraperitoneal; procedure, shortened: as §1
[13] = system: Mus musculus; assay: Iron chelating activity in iron-overloaded BDF1 mouse assessed as iron level in spleen at 80 mg/kg, ip treated from day 8 to 13 after erythrocyte suspension injection on day 1, 3 and 5 by atomic absorption spectroscopic analysis; type: functional; details: route intraperitoneal; procedure, shortened: as §1
[14] = system: Mus musculus; assay: Iron chelating activity in iron-overloaded BDF1 mouse assessed as iron level in heart at 40 mg/kg, ip treated from day 8 to 13 after erythrocyte suspension injection on day 1, 3 and 5 by atomic absorption spectroscopic analysis; type: functional; details: route intraperitoneal; procedure, shortened: as §1
[15] = system: Mus musculus; assay: Iron chelating activity in iron-overloaded BDF1 mouse assessed as iron level in heart at 80 mg/kg, ip treated from day 8 to 13 after erythrocyte suspension injection on day 1, 3 and 5 by atomic absorption spectroscopic analysis; type: functional; details: route intraperitoneal; procedure, shortened: as §1
[16] = Binding affinity to Fe(NO3)3 assessed as stability constant at pH 7.4 after 1 hr; details: pH 7.4, 1 h
[17] = Binding affinity to FeSO4 assessed as stability constant at pH 7.5 after 1 hr; type: physicochemical; details: pH 7.5, 1 h
[18] = Binding affinity to Fe(NO3)3 assessed as stability constant at pH 7.5 after 1 hr; type: physicochemical; details: pH 7.5, 1 h
[19] = system: Mus musculus; assay: Iron chelating activity in iron-overloaded BDF1 mouse assessed as iron level in heart at 100 mg/kg, ip treated from day 8 to 13 after erythrocyte suspension injection on day 1, 3 and 5 by atomic absorption spectroscopic analysis; type: functional; details: route intraperitoneal; procedure, shortened: as §1
[20] = system: Mus musculus; assay: Iron chelating activity in iron-overloaded BDF1 mouse assessed as iron level in lung at 50 mg/kg, ip treated from day 8 to 13 after erythrocyte suspension injection on day 1, 3 and 5 by atomic absorption spectroscopic analysis; type: functional; details: route intraperitoneal; procedure, shortened: as §1
[21] = system: Mus musculus; assay: Iron chelating activity in iron-overloaded BDF1 mouse assessed as iron level in lung at 100 mg/kg, ip treated from day 8 to 13 after erythrocyte suspension injection on day 1, 3 and 5 by atomic absorption spectroscopic analysis; type: functional; details: route intraperitoneal; procedure, shortened: as §1
[22] = Binding affinity to Fe(NO3)3 assessed as stability constant at pH 7.4 after 1 hr; type: physicochemical; details: pH 7.4, 1 h; procedure, shortened: as §2
[23] = system: Mus musculus; assay: Iron chelating activity in iron-overloaded BDF1 mouse assessed as transferrin saturation at 50 mg/kg, ip treated from day 8 to 13 after erythrocyte suspension injection on day 1, 3 and 5 relative to control; type: functional; details: route intraperitoneal; procedure, shortened: as §3
[24] = system: Mus musculus; assay: Iron chelating activity in iron-overloaded BDF1 mouse assessed as transferrin saturation at 100 mg/kg, ip treated from day 8 to 13 after erythrocyte suspension injection on day 1, 3 and 5 relative to control; type: functional; details: route intraperitoneal; procedure, shortened: as §3
[25] = system: Mus musculus; assay: Iron chelating activity in iron-overloaded BDF1 mouse assessed as daily urinary iron level at 50 mg/kg, ip treated from day 8 to 13 after erythrocyte suspension injection on day 1, 3 and 5 by atomic absorption spectroscopic analysis; type: functional, Urine; details: route intraperitoneal
[26] = system: Mus musculus; assay: Iron chelating activity in iron-overloaded BDF1 mouse assessed as daily urinary iron level at 100 mg/kg, ip treated from day 8 to 13 after erythrocyte suspension injection on day 1, 3 and 5 by atomic absorption spectroscopic analysis; type: functional, Urine; details: route intraperitoneal
[27] = system: Mus musculus; assay: Iron chelating activity in iron-overloaded BDF1 mouse assessed as iron level in liver at 50 mg/kg, ip treated from day 8 to 13 after erythrocyte suspension injection on day 1, 3 and 5 by atomic absorption spectroscopic analysis; type: functional; details: route intraperitoneal; procedure, shortened: as §1
[28] = system: Mus musculus; assay: Iron chelating activity in iron-overloaded BDF1 mouse assessed as iron level in liver at 100 mg/kg, ip treated from day 8 to 13 after erythrocyte suspension injection on day 1, 3 and 5 by atomic absorption spectroscopic analysis; type: functional; details: route intraperitoneal; procedure, shortened: as §1
[29] = system: Mus musculus; assay: Iron chelating activity in iron-overloaded BDF1 mouse assessed as iron level in spleen at 50 mg/kg, ip treated from day 8 to 13 after erythrocyte suspension injection on day 1, 3 and 5 by atomic absorption spectroscopic analysis; type: functional; details: route intraperitoneal; procedure, shortened: as §1
[30] = system: Mus musculus; assay: Iron chelating activity in iron-overloaded BDF1 mouse assessed as iron level in spleen at 100 mg/kg, ip treated from day 8 to 13 after erythrocyte suspension injection on day 1, 3 and 5 by atomic absorption spectroscopic analysis; type: functional; details: route intraperitoneal; procedure, shortened: as §1
[31] = system: Mus musculus; assay: Iron chelating activity in iron-overloaded BDF1 mouse assessed as iron level in heart at 50 mg/kg, ip treated from day 8 to 13 after erythrocyte suspension injection on day 1, 3 and 5 by atomic absorption spectroscopic analysis; type: functional; details: route intraperitoneal; procedure, shortened: as §1
[32] = system: Mus musculus; assay: Iron chelating activity in iron-overloaded BDF1 mouse assessed as iron level in lung at 125 mg/kg, ip treated from day 8 to 13 after erythrocyte suspension injection on day 1, 3 and 5 by atomic absorption spectroscopic analysis; type: functional; details: route intraperitoneal; procedure, shortened: as §1
[33] = Binding affinity to Fe(NO3)3 assessed as stability constant; type: physicochemical
Procedure, shortened: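 Minimum stability constant and stoichiometry were found by continuous variation (Job plot). Metal and ligand solutions stood 1 h and were then diluted with 50 mM barbital buffer (pH 7.4) containing 0.100 M KNO3. Visible absorbance at λmax was read at several times to confirm equilibrium. Absorbance was plotted against metal/(metal + ligand).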

[34] = system: Mus musculus; assay: Iron chelating activity in iron-overloaded BDF1 mouse assessed as transferrin saturation at 125 mg/kg, ip treated from day 8 to 13 after erythrocyte suspension injection on day 1, 3 and 5 relative to control; type: functional; details: route intraperitoneal; procedure, shortened: as §3
[35] = system: Mus musculus; assay: Iron chelating activity in iron-overloaded BDF1 mouse assessed as daily urinary iron level at 125 mg/kg, ip treated from day 8 to 13 after erythrocyte suspension injection on day 1, 3 and 5 by atomic absorption spectroscopic analysis; type: functional, Urine; details: route intraperitoneal
[36] = system: Mus musculus; assay: Iron chelating activity in iron-overloaded BDF1 mouse assessed as iron level in liver at 125 mg/kg, ip treated from day 8 to 13 after erythrocyte suspension injection on day 1, 3 and 5 by atomic absorption spectroscopic analysis; type: functional; details: route intraperitoneal; procedure, shortened: as §1
[37] = system: Mus musculus; assay: Iron chelating activity in iron-overloaded BDF1 mouse assessed as iron level in spleen at 125 mg/kg, ip treated from day 8 to 13 after erythrocyte suspension injection on day 1, 3 and 5 by atomic absorption spectroscopic analysis; type: functional; details: route intraperitoneal; procedure, shortened: as §1
[38] = system: Mus musculus; assay: Iron chelating activity in iron-overloaded BDF1 mouse assessed as iron level in heart at 125 mg/kg, ip treated from day 8 to 13 after erythrocyte suspension injection on day 1, 3 and 5 by atomic absorption spectroscopic analysis; type: functional; details: route intraperitoneal; procedure, shortened: as §1

Structure (SMILES)	Activity [1] [%]	Activity [2] [µg]	Activity [3] [µg]	Activity [4] [µg]	Activity [5]	Activity [6] [µM]	Activity [7] [%]	Activity [8] [%]	Activity [9] [µg]	Activity [10] [µg]	Activity [11] [µg]	Activity [12] [µg]	Activity [13] [µg]	Activity [14] [µg]	Activity [15] [µg]	Activity [33]	other results
N/C(S)=N/N=C/c1ccccn1	0.3																
NC(=S)N/N=C/c1cnccn1	0.3	15.4	16.1	1.1	> 17	1.4	58	44	1.1	171	156	16.7	14.6	9.2	9.4		Activity [16]: > 25
S=C([S-])N/N=C/c1cnccn1.[Na+]	0.4	14.8	17.7	1.4		48.8	51	27	5.5	193	176	14	18.6	8.5	10.6		Activity [17]: > 17; Activity [18]: > 25
C(=N\Nc1cnccn1)/c1cnccn1	0.1				16.4	< 1											Activity [19]: 7.6 µg; Activity [20]: 14.6 µg; Activity [21]: 12.8 µg; Activity [22]: > 27; Activity [23]: 44%; Activity [24]: 38%; Activity [25]: 3.4 µg; Activity [26]: 4.9 µg; Activity [27]: 174 µg; Activity [28]: 164 µg; Activity [29]: 16.4 µg; Activity [30]: 14.9 µg; Activity [31]: 7.4 µg
CC(=O)N(O)CCCCCNC(=O)CCC(=O)N(O)CCCCCNC(=O)CCC(=O)N(O)CCCCCN [DEFEROXAMINE]	1					25.2										30.6	Activity [32]: 16.4 µg; Activity [34]: 75%; Activity [35]: 3 µg; Activity [36]: 132 µg; Activity [37]: 19.2 µg; Activity [38]: 9.4 µg
O=c1cccccc1O [TROPOLONE]	19.7					4.1										10.5	
